Results as given in ChEMBL document CHEMBL5058577, “EUbOPEN Chemogenomics Library 2 (Multiplex)” (2022).

Tested on: U2OS
Test: Multiplex assay against U2OS
Assay type: toxicity, cell-based
Details: human
Summary of the method: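 With compound added, live cells were imaged on a CQ1 microscope at 37°C and 5% CO2; staining with Hoechst33342, BioTracker Green Microtubule Cytoskeleton Dye, MitoTracker Red and Annexin V Alexa Fluor 680 had been done at seeding. The CellPathfinder machine-learning gating scheme split cells into Hoechst high-intensity objects or normal cells, normal cells into healthy, pyknosed or fragmented nuclei, and pyknosed cells into mitotic or apoptotic. The tubulin, mitochondrial-mass and membrane-permeability phenotypes are per cents of healthy-nucleus cells.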

[1] = 12 h, 1 µM, compound concentration 1 uM, replicate 1
[2] = 12 h, 1 µM, compound concentration 1 uM, replicate 2
[3] = 12 h, 10 µM, compound concentration 10 uM, replicate 1
[4] = 12 h, 10 µM, compound concentration 10 uM, replicate 2
[5] = 24 h, 1 µM, compound concentration 1 uM, replicate 1
[6] = 24 h, 1 µM, compound concentration 1 uM, replicate 2
[7] = 24 h, 10 µM, compound concentration 10 uM, replicate 1
[8] = 24 h, 10 µM, compound concentration 10 uM, replicate 2
[9] = 48 h, 1 µM, compound concentration 1 uM, replicate 1
[10] = 48 h, 1 µM, compound concentration 1 uM, replicate 2
[11] = 48 h, 10 µM, compound concentration 10 uM, replicate 1
[12] = 48 h, 10 µM, compound concentration 10 uM, replicate 2

Cc1sc2c(c1C)C(c1ccc(Cl)cc1)=N[C@H](CC(=O)OC(C)(C)C)c1nnc(C)n1-2
Population Apoptotic (%) [1]: 81% | Population Fragmented Nuclei (%) [1]: 28% | Population Healthy Nuclei (%) [1]: 63% | Population Hoechst High Intensity Objects (%) [1]: 2% | Population Membrane Permeable-Phenotype (%) [1]: 7% | Population Mitochondria Different-Phenotype (%) [1]: 4% | Population Mitotic Cells (%) [1]: 18% | Population Normal (%) [1]: 97% | Population Pyknosed Nuclei (%) [1]: 8% | Population Tubulin-Different-Phenotype (%) [1]: 4% | Total Cell Count [1]: 256 | Population Apoptotic (%) [2]: 71% | Population Fragmented Nuclei (%) [2]: 16% | Population Healthy Nuclei (%) [2]: 77% | Population Hoechst High Intensity Objects (%) [2]: 4% | Population Mitochondria Different-Phenotype (%) [2]: 2% | Population Mitotic Cells (%) [2]: 28% | Population Normal (%) [2]: 95% | Population Pyknosed Nuclei (%) [2]: 6% | Total Cell Count [2]: 120 | Population Apoptotic (%) [3]: 51% | Population Fragmented Nuclei (%) [3]: 32% | Population Healthy Nuclei (%) [3]: 56% | Population Hoechst High Intensity Objects (%) [3]: 2% | Population Membrane Permeable-Phenotype (%) [3]: 42% | Population Mitochondria Different-Phenotype (%) [3]: 35% | Population Mitotic Cells (%) [3]: 48% | Population Normal (%) [3]: 97% | Population Pyknosed Nuclei (%) [3]: 11% | Population Tubulin-Different-Phenotype (%) [3]: 39% | Total Cell Count [3]: 240 | Population Apoptotic (%) [4]: 90% | Population Fragmented Nuclei (%) [4]: 22% | Population Healthy Nuclei (%) [4]: 68% | Population Hoechst High Intensity Objects (%) [4]: 0% | Population Membrane Permeable-Phenotype (%) [4]: 13% | Population Mitochondria Different-Phenotype (%) [4]: 24% | Population Mitotic Cells (%) [4]: 10% | Population Normal (%) [4]: 100% | Population Pyknosed Nuclei (%) [4]: 8% | Population Tubulin-Different-Phenotype (%) [4]: 11% | Total Cell Count [4]: 118 | Population Apoptotic (%) [5]: 77% | Population Fragmented Nuclei (%) [5]: 22% | Population Healthy Nuclei (%) [5]: 69% | Population Hoechst High Intensity Objects (%) [5]: 0% | Population Membrane Permeable-Phenotype (%) [5]: 5% | Population Mitochondria Different-Phenotype (%) [5]: 1% | Population Mitotic Cells (%) [5]: 22% | Population Normal (%) [5]: 99% | Population Pyknosed Nuclei (%) [5]: 7% | Population Tubulin-Different-Phenotype (%) [5]: 1% | Total Cell Count [5]: 280 | Population Apoptotic (%) [6]: 75% | Population Fragmented Nuclei (%) [6]: 20% | Population Healthy Nuclei (%) [6]: 70% | Population Hoechst High Intensity Objects (%) [6]: 3% | Population Mitochondria Different-Phenotype (%) [6]: 2% | Population Mitotic Cells (%) [6]: 25% | Population Normal (%) [6]: 96% | Population Pyknosed Nuclei (%) [6]: 8% | Population Tubulin-Different-Phenotype (%) [6]: 2% | Total Cell Count [6]: 149 | Population Apoptotic (%) [7]: 83% | Population Fragmented Nuclei (%) [7]: 29% | Population Healthy Nuclei (%) [7]: 57% | Population Hoechst High Intensity Objects (%) [7]: 2% | Population Membrane Permeable-Phenotype (%) [7]: 17% | Population Mitochondria Different-Phenotype (%) [7]: 17% | Population Mitotic Cells (%) [7]: 16% | Population Normal (%) [7]: 97% | Population Pyknosed Nuclei (%) [7]: 13% | Population Tubulin-Different-Phenotype (%) [7]: 8% | Total Cell Count [7]: 280 | Population Apoptotic (%) [8]: 76% | Population Fragmented Nuclei (%) [8]: 24% | Population Healthy Nuclei (%) [8]: 65% | Population Hoechst High Intensity Objects (%) [8]: 0% | Population Membrane Permeable-Phenotype (%) [8]: 7% | Population Mitochondria Different-Phenotype (%) [8]: 25% | Population Mitotic Cells (%) [8]: 23% | Population Normal (%) [8]: 99% | Population Pyknosed Nuclei (%) [8]: 10% | Population Tubulin-Different-Phenotype (%) [8]: 3% | Total Cell Count [8]: 130 | Population Apoptotic (%) [9]: 77% | Population Fragmented Nuclei (%) [9]: 20% | Population Healthy Nuclei (%) [9]: 72% | Population Hoechst High Intensity Objects (%) [9]: 1% | Population Membrane Permeable-Phenotype (%) [9]: 5% | Population Mitochondria Different-Phenotype (%) [9]: 2% | Population Mitotic Cells (%) [9]: 22% | Population Normal (%) [9]: 98% | Population Pyknosed Nuclei (%) [9]: 6% | Population Tubulin-Different-Phenotype (%) [9]: 2% | Total Cell Count [9]: 415 | Population Apoptotic (%) [10]: 96% | Population Fragmented Nuclei (%) [10]: 21% | Population Healthy Nuclei (%) [10]: 64% | Population Hoechst High Intensity Objects (%) [10]: 3% | Population Membrane Permeable-Phenotype (%) [10]: 7% | Population Mitochondria Different-Phenotype (%) [10]: 7% | Population Mitotic Cells (%) [10]: 3% | Population Normal (%) [10]: 96% | Population Pyknosed Nuclei (%) [10]: 14% | Population Tubulin-Different-Phenotype (%) [10]: 5% | Total Cell Count [10]: 228 | Population Apoptotic (%) [11]: 86% | Population Fragmented Nuclei (%) [11]: 23% | Population Healthy Nuclei (%) [11]: 57% | Population Hoechst High Intensity Objects (%) [11]: 2% | Population Membrane Permeable-Phenotype (%) [11]: 11% | Population Mitochondria Different-Phenotype (%) [11]: 7% | Population Mitotic Cells (%) [11]: 13% | Population Normal (%) [11]: 97% | Population Pyknosed Nuclei (%) [11]: 18% | Population Tubulin-Different-Phenotype (%) [11]: 5% | Total Cell Count [11]: 342 | Population Apoptotic (%) [12]: 89% | Population Fragmented Nuclei (%) [12]: 20% | Population Healthy Nuclei (%) [12]: 68% | Population Hoechst High Intensity Objects (%) [12]: 1% | Population Mitochondria Different-Phenotype (%) [12]: 8% | Population Mitotic Cells (%) [12]: 10% | Population Normal (%) [12]: 98% | Population Pyknosed Nuclei (%) [12]: 11% | Population Tubulin-Different-Phenotype (%) [12]: 3% | Total Cell Count [12]: 174
